Experimental data of several laboratories.
Each line is one published result; the experiments were not run side by side.
Target: Serine/threonine-protein kinase PAK 1 (PAK1, Homo sapiens, UniProt Q13153)

Compound | effect on | method | tested at | remaining binding [%]
O=C(c1ccc(Nc2ncc(Cl)c(-c3cc4ccccc4s3)n2)cc1)N1CCC(N2CCCC2)CC1 | binding | competition with immobilised ligand | 1 µM | 85
N[C@H]1CCN(c2nccc(-c3cnn4ncccc34)n2)C1 | binding | – | 1 µM | 100
N#Cc1ccccc1CSc1nnc2c(n1)[nH]c1ccccc12 | binding | competition with immobilised ligand | 10 µM | 80
CN(C)c1ncc(F)c(-c2cnn3ncccc23)n1 | binding | – | 1 µM | 87
COc1ncc2cc3ccccc3nc2c1C#N | cell-free assay | competition with immobilised ligand | 5 µM | 97
CS(=O)(=O)c1cc(C2(NC(=O)c3cncc4c3cnn4-c3ccc(F)cc3)CC2)ccn1 | cell-free assay | competition with immobilised ligand | 1 µM | 100
COc1ccnn2ncc(-c3ccnc(N(C)C)n3)c12 | binding | – | 1 µM | 79
CNC(=O)[C@@H]1CC[C@@H](n2c(-c3ccc4cnccc4c3)nc3ccc(C(=O)NCc4cccc(C(N)=O)c4)cc32)C1 | binding | competition with immobilised ligand | 1 µM | 100
CN(c1nccc(-c2cnn3ncccc23)n1)C1CC1 | binding | – | 1 µM | 100
CN(C)c1ncnc(-c2ccc3nc(Nc4cc(CN5CCN(C(=O)CC(F)(F)F)CC5)ccn4)[nH]c3c2)c1Cl | cell-free assay | competition with immobilised ligand | 1 µM | 100
F[C@@H]1CCN(c2nccc(-c3cnn4ncccc34)n2)C1 | binding | – | 1 µM | 100
COc1cnc(Nc2cccc(S(N)(=O)=O)c2)nc1N1CCN(c2ccccc2)CC1 | binding | competition with immobilised ligand | 1 µM | 99
O=C(c1ccc(Nc2nccc(-c3cc4ccccc4s3)n2)cc1)N1CCC(N2CCCC2)CC1 | binding | competition with immobilised ligand | 1 µM | 80
c1cncc(-c2cccc(Nc3nccc(NC4CCCCC4)n3)c2)c1 | binding | competition with immobilised ligand | 10 µM | 85
Cc1nc(C2CCN(C(=O)c3ccc(OC(F)(F)F)cc3N)CC2)c2ncc(N3CCN(C)CC3)cc2n1 | cell-free assay | competition with immobilised ligand | 1 µM | 100
C[C@@H](c1ccc(-n2cnc3c(N)ncnc32)cc1)N1CCc2nn(C)c(Cc3ccccc3)c2C1=O | binding | competition with immobilised ligand | 0.1 µM | 97
O=C(Nc1cccnn1)N1CCC(=Cc2cccc(Oc3ccc(C(F)(F)F)cn3)c2)CC1 | cell-free assay | competition with immobilised ligand | 1 µM | 72
O=C(Nc1c[nH]nc1C(=O)NC1CCNCC1)c1cc(F)cc(F)c1 | binding | competition with immobilised ligand | 1 µM | 100
Cc1cc(C)c(-n2ccn3nc(-c4cccnc4)cc23)cc1NC(=O)c1cc(C#N)cc(S(F)(F)(F)(F)F)c1 | cell-free assay | competition with immobilised ligand | 0.1 µM | 82.2
O=C(NCCCN1CCOCC1)c1ccc(Nc2ncc(Cl)c(-c3ccc(Cl)s3)n2)cc1 | binding | competition with immobilised ligand | 1 µM | 98
COc1cc(-c2cn(C3CCc4c(F)cccc4N(CC(F)(F)F)C3=O)nn2)ccc1-n1cnc(C)c1 (stereo not drawn) | cell-free assay | competition with immobilised ligand | 1 µM | 93
C[C@@H]1CN(c2ccc3ncc(-c4ccc5[nH]nc(C6CC6)c5c4)n3n2)C[C@H](C)O1 | binding | competition with immobilised ligand | 50 nM | 100
CN(C)c1nccc(-c2cnn3ncccc23)n1 | binding | – | 1 µM | 100
CO[C@@H](C)c1c(Nc2ccc([C@H](N(C)C(=O)C3CCS(=O)(=O)CC3)C(F)(F)F)cc2)cnc2cc(Cl)nn12 | cell-free assay | competition with immobilised ligand | 1 µM | 74
